An excerpt weighted towards active compounds, which were near 4.4% of everything screened.
GRIN3A LBD mod – binders of NR3A ligand-binding domain, primary screen, biophysical, differential scanning fluorimetry, uHTS. Glutamate receptor ionotropic, NMDA 3A (GRIN3A) ligand-binding domain. NR3A LBD differential scanning fluorimetry, Tm shift; 0% = protein alone, 100% = glycine-bound protein. Tm shift relative to glycine control, % at 25 µM. 340,000 tested, 2.5% active;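 active = melting temperature shift of at least 10% of the positive control shift, at one fixed dose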
EBI2 antag – EBI2 receptor antagonists, beta-arrestin recruitment, primary screen, cell-based, luminescence, 7a,25-OHC stimulation, uHTS. G-protein coupled receptor 183 (Homo sapiens), P32249. 360,000 tested, 0.81% active. AID 651636, 2012. 7a,25-OHC stimulated. inhibition, % at 5 µM; in the data active = inhibition above about 38%;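 note: enzyme fragment complementation signal reports receptor beta-arrestin coupling in cells; 0% = agonist plus DMSO wells and 100% = wells without agonist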
Target sequence (P32249 whole entry, looked up, the tested form may be a part): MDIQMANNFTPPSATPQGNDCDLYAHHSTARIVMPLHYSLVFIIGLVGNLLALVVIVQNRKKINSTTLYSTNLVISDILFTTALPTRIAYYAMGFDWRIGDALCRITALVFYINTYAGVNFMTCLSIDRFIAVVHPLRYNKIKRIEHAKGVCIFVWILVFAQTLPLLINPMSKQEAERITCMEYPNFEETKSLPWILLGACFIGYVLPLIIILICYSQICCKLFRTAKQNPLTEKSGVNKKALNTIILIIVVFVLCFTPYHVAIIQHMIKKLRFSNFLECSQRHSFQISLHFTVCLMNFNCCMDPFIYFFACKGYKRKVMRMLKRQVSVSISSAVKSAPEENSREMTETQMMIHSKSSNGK
SENP1 inh – human SENP1 catalytic domain inhibitors, primary screen, biochemical, FRET, uHTS; Sentrin-specific protease 1 (Homo sapiens), Q9P0U3; AID 624204, 2012; 360,000 tested, 0.21% active; inhibition, % at 10 µM; recombinant SENP1 catalytic domain, CyPet-SUMO1-YPet FRET cleavage;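 active = inhibition at least 30% at 10 µM, raw YFP signal under a set limit, fluorescence ratio 0.5 to 1.5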;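 note: 0% = enzyme with DMSO and 100% = no enzyme wells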
Target sequence (Q9P0U3 419-644 limits assumed): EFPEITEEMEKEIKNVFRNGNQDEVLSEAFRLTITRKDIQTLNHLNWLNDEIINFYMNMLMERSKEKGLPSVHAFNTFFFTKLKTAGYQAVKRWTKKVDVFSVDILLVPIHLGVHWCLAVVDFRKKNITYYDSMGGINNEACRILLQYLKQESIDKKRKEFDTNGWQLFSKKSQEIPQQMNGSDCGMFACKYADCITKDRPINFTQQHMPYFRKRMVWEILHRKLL
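Test system: hSENP1 catalytic domain, recombinant; Amount: 20 pM final SENP1 enzyme; Medium: Tris pH 8 buffer plus EDTA, NaCl, BME, BSA, NP40, catalase; Schedule: 50 min enzyme reaction, room temperature, light-protected; Technique: FRET fluorescence in CFP and YFP emission channels; Controls: no-enzyme wells low, DMSO-plus-enzyme wells high control.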
MPTP block – mitochondrial permeability transition pore inhibitors, primary screen, biochemical, isolated mouse mitochondria, absorbance; Ca2+ swelling absorbance, 30 min; 360,000 tested, 1.4% active; inhibition, % at 10 µM; AID 602449, 2012;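 active = inhibition of 50% or more, scaled per plate between neutral and stimulator controls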;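 note: 0% = DMSO wells given calcium and 100% = 1 mM EGTA wells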
* = called active by the depositor.

Results for O=C(O)c1ccccc1NS(=O)(=O)c1ccc(NN=Cc2ccc(F)cc2)c([N+](=O)[O-])c1 ?
GRIN3A LBD mod: 12.4*; EBI2 antag: 5.0; SENP1 inh: 3.2; MPTP block: 31.8

How did O=[N+]([O-])c1ccc2[nH]c(O)c(N=NC(=S)NCC3CCCO3)c2c1 (stereo not drawn) do in these assays?
GRIN3A LBD mod: 26.8*; EBI2 antag: -1.1; SENP1 inh: 9.6; MPTP block: 0.9

Results for CCCCCc1ccc(-c2cn(CCCOCc3ccccc3)nn2)cc1 ?
GRIN3A LBD mod: -8.6; EBI2 antag: 20.2; SENP1 inh: 1.4; MPTP block: 0.4

What do the screens show for `Oc1ccc(C[C@@H]2CNC(=S)N2CCc2cc(C(F)(F)F)cc(C(F)(F)F)c2)cc1`?
GRIN3A LBD mod: 33.6*; EBI2 antag: 17.5; SENP1 inh: -1.2; MPTP block: 1.2

What do the screens show for `Cn1c(=O)c2c(nc(NCc3ccco3)n2C)n(C)c1=O`?
GRIN3A LBD mod: 4.8; EBI2 antag: 0.8; SENP1 inh: -2.5; MPTP block: -1.7

How did O=C(O)/C=C/C(=O)Nc1nc(-c2ccc3ccccc3c2)cs1 do in these assays?
GRIN3A LBD mod: -1.6; EBI2 antag: 10.8; SENP1 inh: -0.1; MPTP block: 19.8

Results for Oc1ccc(C[C@H]2CNC(=S)N2CCc2cc(C(F)(F)F)cc(C(F)(F)F)c2)cc1 ?
GRIN3A LBD mod: 31.1*; EBI2 antag: 12.7; SENP1 inh: 1.6; MPTP block: 0.5

What do the screens show for `Cc1cc(C)n(-c2cc(N3CCN(C(=O)c4ccc(C(C)(C)C)cc4)CC3)ccc2[N+](=O)[O-])n1`?
GRIN3A LBD mod: -1.3; EBI2 antag: 33.6; SENP1 inh: 2.4; MPTP block: -2.4

How did O=[N+]([O-])c1ccc(N/N=C/c2cccc(O)c2O)cc1 do in these assays?
GRIN3A LBD mod: 34.7*; EBI2 antag: 19.9; SENP1 inh: -25.3; MPTP block: 6.7

How did CCCN(CC(=O)Nc1ccccc1OC)C(=O)c1ccc2c(c1)NC(=O)C(C)S2 (stereo not drawn) do in these assays?
GRIN3A LBD mod: 3.0; EBI2 antag: 4.7; SENP1 inh: 1.1; MPTP block: -0.5

Results for COc1ccc(/C=C/C(=O)NNC(=O)C(C)Oc2ccccc2F)cc1OC (stereo not drawn) ?
GRIN3A LBD mod: 1.2; EBI2 antag: 8.6; SENP1 inh: -8.4; MPTP block: -2.5

Results for Cc1cc(Cl)ccc1Nc1ncccc1C(N)=O ?
GRIN3A LBD mod: 151.0*; EBI2 antag: 4.0; SENP1 inh: 0.4; MPTP block: 0.5

What do the screens show for `CCc1ccc2[nH]c3nc(N/N=C/c4ccc(O)cc4O)nnc3c2c1`?
GRIN3A LBD mod: 19.2*; EBI2 antag: 5.2; SENP1 inh: -5.0; MPTP block: 8.8

What do the screens show for `CC1CCCCC1NC(=O)Cn1cnc2sccc2c1=O` (stereo not drawn)?
GRIN3A LBD mod: -0.8; EBI2 antag: -6.7; SENP1 inh: -18.1; MPTP block: -1.7

How did C=C1C(=O)O[C@@H]2[C@H]3O[C@]3(C)CC/C=C(\C)CC[C@@H]12 do in these assays?
GRIN3A LBD mod: 0.0; EBI2 antag: 6.5; SENP1 inh: 0.9; MPTP block: -1.3

Results for OC(CNCc1ccccc1)Cn1ccc2ccccc21 (stereo not drawn) ?
GRIN3A LBD mod: -2.9; EBI2 antag: -0.7; SENP1 inh: -20.1; MPTP block: -0.7

Results for Cc1ccccc1OCCC(=O)N1CCN(S(=O)(=O)c2ccccc2F)CC1 ?
GRIN3A LBD mod: -1.1; EBI2 antag: 25.0; SENP1 inh: 0.7; MPTP block: -1.2

Results for Cc1c(C(=O)N2CCc3ccccc32)oc2ccccc12 ?
GRIN3A LBD mod: 14.3*; EBI2 antag: 2.6; SENP1 inh: -0.5; MPTP block: 0.3

What do the screens show for `O=C1C2C3C=CC(CC3)C2C(=O)N1/N=C/c1ccc(O)cc1` (stereo not drawn)?
GRIN3A LBD mod: -0.1; EBI2 antag: -6.4; SENP1 inh: 1.3; MPTP block: -0.1

How did Cc1ccc(C(CC(=O)N2CCCCC2)c2ccccc2)c(O)c1C (stereo not drawn) do in these assays?
GRIN3A LBD mod: 13.4*; EBI2 antag: 4.9; SENP1 inh: -0.6; MPTP block: 2.0

How did O=C(O)CCN1C(=O)/C(=C\c2cccc(Oc3ccccc3)c2)SC1=S do in these assays?
GRIN3A LBD mod: 13.6*; EBI2 antag: 2.7; SENP1 inh: 2.3; MPTP block: 1.2

How did O=S(=O)(c1ccccc1)N1CCN(C(c2ccccc2)c2ccc(OC(F)(F)F)cc2)CC1 (stereo not drawn) do in these assays?
GRIN3A LBD mod: 1.1; EBI2 antag: 15.1; SENP1 inh: 2.8; MPTP block: 1.0

Results for CCS(=O)(=O)c1nc(S(=O)(=O)c2ccc(Cl)cc2)c(N2CCOCC2)s1 ?
GRIN3A LBD mod: -1.1; EBI2 antag: 3.4; SENP1 inh: 1.0; MPTP block: -1.8

Results for Cc1cc(=O)n2nc(N3CCC(C(=O)NCc4ccccc4F)CC3)sc2n1 ?
GRIN3A LBD mod: -1.3; EBI2 antag: -11.2; SENP1 inh: 1.5; MPTP block: -2.2

What do the screens show for `COc1ccc(CC(=O)Nc2cccc(SC)c2)cc1`?
GRIN3A LBD mod: 15.9*; EBI2 antag: 0.0; SENP1 inh: 1.0; MPTP block: 1.0

What do the screens show for `Nc1cc(C(=O)O)ccc1Nc1ccccc1`?
GRIN3A LBD mod: -3.3; EBI2 antag: -21.8; SENP1 inh: 5.5; MPTP block: 0.5

What do the screens show for `Cc1cc(Br)ccc1NC(=O)CCSc1ccccc1`?
GRIN3A LBD mod: -2.2; EBI2 antag: -1.1; SENP1 inh: -1.0; MPTP block: 6.7

How did CC(C)(C)CC(=O)NC(=S)Nc1ccccc1C(F)(F)F do in these assays?
GRIN3A LBD mod: 14.0*; EBI2 antag: 3.0; SENP1 inh: -0.8; MPTP block: 2.9

Results for CCOc1ccc(NC(=O)c2nsc(Cl)c2Cl)cc1 ?
GRIN3A LBD mod: 5.2; EBI2 antag: -4.8; SENP1 inh: 1.2; MPTP block: 0.7

What do the screens show for `COc1cccc(C(=O)Nc2ccc(-c3nc4ccccc4o3)c(O)c2)c1`?
GRIN3A LBD mod: 33.9*; EBI2 antag: 3.0; SENP1 inh: -2.1; MPTP block: 4.9

Results for Cc1[nH]c2ccccc2c1/C=N/NC(=O)c1cccc(Br)c1 ?
GRIN3A LBD mod: 16.4*; EBI2 antag: -2.4; SENP1 inh: 30.2; MPTP block: 0.3

Results for CN(C)S(=O)(=O)c1cc(C(=O)NCC2CCCO2)c(Cl)cc1Cl (stereo not drawn) ?
GRIN3A LBD mod: 17.8*; EBI2 antag: -9.1; SENP1 inh: 0.0; MPTP block: 1.8

How did Cc1ccc(C(=O)CCC(=O)N2CCN(C(=O)c3ccco3)CC2)cc1 do in these assays?
GRIN3A LBD mod: 0.7; EBI2 antag: 2.6; SENP1 inh: 1.8; MPTP block: -0.2

How did Cc1c(Cc2ccccc2)c(=O)oc2c(O)c(O)ccc12 do in these assays?
GRIN3A LBD mod: 10.1*; EBI2 antag: -7.4; SENP1 inh: -12.3; MPTP block: -0.8

Results for O=C(CSc1ccccc1)Nc1ccc(C(=O)Nc2ccc(O)cc2)cc1 ?
GRIN3A LBD mod: 25.1*; EBI2 antag: -3.3; SENP1 inh: -1.3; MPTP block: 0.2

Screening data deposited in PubChem BioAssay by Sanford-Burnham Center for Chemical Genomics.
